Our source for the IC50, inhibition and Ki values is ChEMBL document CHEMBL1125483, “Novel inhibitors of prolyl 4-hydroxylase. 3. Inhibition by the substrate analogue N-oxaloglycine and its derivatives” (J Med Chem, 1992).

Test [1] addresses T1, Prolyl 4-hydroxylase subunit alpha-1 (Rattus norvegicus, UniProt P54001). Nature of the test: Compound was evaluated for the inhibition of prolyl 4-hydroxylase.
Test [2] concerns the target Prolyl 4-hydroxylase subunit alpha-1 (Rattus norvegicus) (UniProt P54001). The test can be described thus: Compound was evaluated for the inhibition of prolyl 4-hydroxylase at 50 ug/mL.
The target of test [3] is T1, Prolyl 4-hydroxylase subunit alpha-1. Nature of the test: (§1) Compound was evaluated for the inhibition of prolyl 4-hydroxylase. The method, boiled down: (§2)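 Prolyl 4-hydroxylase activity was measured with an indirect assay that follows the conversion of labelled 2-ketoglutarate cosubstrate into labelled succinate. Each point was run in duplicate. IC50 was obtained by interpolation from six-point dose-response curves.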

For test [4] the target is unchanged. The test can be described thus: Inhibitory activity against prolyl 4-hydroxylase. The method, boiled down: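 Indirect radiometric assay: conversion of labelled cofactor 2-ketoglutarate into labelled succinate measured. Each point in duplicate; IC50 interpolated from six-point dose-response curves.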
Test [5] deals with Prolyl 4-hydroxylase subunit alpha-1 (Rattus norvegicus) (UniProt P54001). Nature of the test: Compound was evaluated for the inhibition of prolyl 4-hydroxylase at 100 ug/mL.
The target is the same in test [6]. The test can be described thus: Compound was evaluated for the inhibition of prolyl 4-hydroxylase at 100 ug/mL.
The target is the same in test [7]. The test is described as §1. The settings on record: concentration not given here. The method, boiled down: as §2

What is called IC50 is the concentration needed to halve the response being measured. High values mean weaker potency, low ones greater potency. The term inhibition denotes how much of the control response was suppressed. Read a low inhibition as a weak effect. In general, Ki refers to a measure of affinity in units of concentration, obtained from inhibition or displacement. Read a high Ki as weaker binding.

Chain of Prolyl 4-hydroxylase subunit alpha-1 (Rattus norvegicus) (P54001 whole entry): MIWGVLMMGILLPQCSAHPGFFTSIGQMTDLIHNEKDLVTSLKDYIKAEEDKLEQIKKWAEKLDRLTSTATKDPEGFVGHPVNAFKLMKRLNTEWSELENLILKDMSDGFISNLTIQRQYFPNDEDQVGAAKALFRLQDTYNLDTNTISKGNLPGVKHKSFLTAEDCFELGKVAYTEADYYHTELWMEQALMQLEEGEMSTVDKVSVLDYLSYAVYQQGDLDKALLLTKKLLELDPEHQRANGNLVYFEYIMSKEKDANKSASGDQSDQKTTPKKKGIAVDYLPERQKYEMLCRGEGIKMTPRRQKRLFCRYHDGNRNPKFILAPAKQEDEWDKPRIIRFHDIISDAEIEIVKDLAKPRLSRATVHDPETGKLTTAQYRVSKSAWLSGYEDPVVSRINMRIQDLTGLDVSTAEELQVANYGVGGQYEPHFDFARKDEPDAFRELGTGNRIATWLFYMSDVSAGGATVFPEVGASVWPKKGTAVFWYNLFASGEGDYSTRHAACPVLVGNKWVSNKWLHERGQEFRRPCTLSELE
T1 sequence (P54001 whole entry): as above

Take `C[C@@H](NC(=O)C(=O)O)C(=O)O`: in test [1], half-maximal inhibition (IC50) was put at 621 µM.
Take `CC(C)CC(NC(=O)C(=O)O)C(=O)O` (stereo not drawn): the inhibition in test [2] is 16%.
Compound `O=C(O)c1ccc(C(=O)O)nc1` [PYRIDINE-2,5-DICARBOXYLIC ACID] showed an IC50 in test [3] of 5.18 µM. In test [4], this compound had a Ki of 800 nM.
As to `O=C(O)C(=O)Nc1ccc(C(=O)O)cc1`, the inhibition in test [5] is 9%.
In test [2], `O=C(O)C(=O)NC(Cc1ccccc1)C(=O)O` (stereo not drawn) registered an inhibition of 18%.
`C[C@H](NC(=O)C(=O)O)C(=O)O` showed an IC50 in test [3] of 38.2 µM.
`CSCCC(NC(=O)C(=O)O)C(=O)O` (stereo not drawn) gave an inhibition in test [6] of 9%.
In the case of `O=C(O)CCNC(=O)C(=O)O`, in test [7], the inhibition is 24%.
In test [3], `O=C(O)CNC(=O)C(=O)O` [N-OXALYLGLYCINE] yielded an IC50 of 2.89 µM and an inhibition constant (Ki) of 540 nM.
In turn, `CC(C)(NC(=O)C(=O)O)C(=O)O` displayed an inhibition in test [2] of 26%.
Take `CS(=O)(=O)NC(=O)CNC(=O)C(=O)O`: in test [3], the IC50 amounted to 414 µM.
Compound `CN(CC(=O)O)C(=O)C(=O)O` registered an inhibition in test [2] of 10%.
For the compound `O=C(CNC(=O)C(=O)O)NS(=O)(=O)c1ccccc1`, the inhibition in test [2] was 34%.
The same measure, in the same setting: the same measure for `O=C(O)C(=O)N1CCCC1C(=O)O` (stereo not drawn): 10%.
As for `CCOc1ccc(NC(=O)CNC(=O)C(=O)O)cc1`, the inhibition in test [2] came out at 16%.
In turn, `CC(NC(=O)C(=O)O)C(=O)O` (stereo not drawn) returned an IC50 in test [3] of 90.7 µM.
